From PubChem BioAssay
PERK inh: inhibitors of human PERK kinase; CHO PERK-DD fusion, SEAP luminescence translation reporter; AID 1416; inhibition, % at 5.6 µM; 220,000 compounds, 0.17% hits;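 active = inhibition above the mean inhibition of all tested compounds plus 3 SD, set separately per screening campaign, cut at about 2.9% in these data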;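 also: PERK kinase domain activated by AP20187 dimerizer at 100 nM; 0% = DMSO with dimerizer and 100% = rapamycin at 8.4 µM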
Target sequence (Q9NZJ5 whole entry, looked up, the tested form may be a part): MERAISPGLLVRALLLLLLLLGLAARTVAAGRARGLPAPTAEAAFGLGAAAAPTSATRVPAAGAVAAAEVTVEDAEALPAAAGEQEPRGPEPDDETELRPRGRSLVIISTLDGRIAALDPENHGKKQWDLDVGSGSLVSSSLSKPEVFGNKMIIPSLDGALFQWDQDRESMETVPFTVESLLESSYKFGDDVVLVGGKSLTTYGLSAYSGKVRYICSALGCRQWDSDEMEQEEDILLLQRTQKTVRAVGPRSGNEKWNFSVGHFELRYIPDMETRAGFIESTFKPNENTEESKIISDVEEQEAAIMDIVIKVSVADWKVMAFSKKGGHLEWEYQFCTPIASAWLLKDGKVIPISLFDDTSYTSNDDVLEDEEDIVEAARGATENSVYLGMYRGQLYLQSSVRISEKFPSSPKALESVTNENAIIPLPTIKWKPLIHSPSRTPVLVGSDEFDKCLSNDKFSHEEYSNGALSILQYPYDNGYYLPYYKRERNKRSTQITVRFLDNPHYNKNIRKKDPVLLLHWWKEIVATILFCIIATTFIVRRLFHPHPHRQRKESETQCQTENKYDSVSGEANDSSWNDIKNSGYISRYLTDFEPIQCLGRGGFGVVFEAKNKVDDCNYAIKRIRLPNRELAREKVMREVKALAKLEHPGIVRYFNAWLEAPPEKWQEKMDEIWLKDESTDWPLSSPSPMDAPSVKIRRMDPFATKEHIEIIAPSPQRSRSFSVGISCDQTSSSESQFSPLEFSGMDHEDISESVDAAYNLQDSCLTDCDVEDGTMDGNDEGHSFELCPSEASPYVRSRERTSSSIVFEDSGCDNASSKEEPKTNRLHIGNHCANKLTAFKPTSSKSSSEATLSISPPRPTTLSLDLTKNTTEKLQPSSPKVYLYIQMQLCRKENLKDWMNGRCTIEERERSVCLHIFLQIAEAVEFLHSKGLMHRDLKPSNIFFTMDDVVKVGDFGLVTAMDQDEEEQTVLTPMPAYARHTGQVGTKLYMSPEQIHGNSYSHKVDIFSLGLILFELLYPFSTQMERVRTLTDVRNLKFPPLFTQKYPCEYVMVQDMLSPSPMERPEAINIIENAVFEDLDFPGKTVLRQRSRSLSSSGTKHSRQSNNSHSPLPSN
AHR act: human AHR activation | P35869 | AHR-responsive luciferase reporter cells, luminescence | activation, % at 5 µM | 320,000 compounds, 2.5% hits | AID 2796; in the data active = activation above about 47%;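 also: 0% = vehicle wells and 100% = reference agonist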
PolyA inh: blocks polyadenylation in yeast reporter cells; AID 1875; S. cerevisiae SKY197-pL101 polyadenylation reporter, beta-gal luminescence; efflux-impaired pdr1/pdr3 knockout yeast; score 100 = 6 SD above DMSO; 300,000 compounds, 0.02% hits; activity score, % at 12 µM;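 active = lowest replicate activity score at least 50, where 100 means six control SD above control mean; inconclusive = lowest score under 50 but half or more replicates reach 50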;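 also: yeast exposed to compound for 9 h at 30 °C; higher score means more reporter readthrough which indicates perturbed polyadenylation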
HSF1 inh: HSF1 inhibition | NIH3T3-HGL HSE-luciferase, MG132-induced, luminescence 8 h; hits give low values | activity change, negative = inhibition, % at 7.5 µM (by protocol) | 300,000 compounds, 0.77% hits | AID 2098;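 active = more than half of replicate wells show activity change below -50%, luminescence cut by over half; inconclusive = some wells, but at most half, below -50%; inactive = no replicate well below -50%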;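 also: luciferase reports HSF-1 transcriptional activity via heat shock element; 0% = median of DMSO wells and -100% = zero luminescence signal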
Hsp70 act: Hsp70 transcriptional activation, primary screen; 200,000 compounds, 0.04% hits; HeLa Hsp70 promoter luciferase reporter, luminescence; scaled: vehicle 0, proteasome-inhibitor control 100%; activation, % at 10 µM; AID 1203;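 active = activation above the mean across all tested compounds plus 3 SD, cutoff set per campaign, cut at about 5.5% in these data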;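 also: 100% = MG132 at 30 µM as the positive control and 0% = DMSO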
STAT3 activator: STAT3 signaling activation; U3A cells, IL-6 STAT3-luciferase reporter, luminescence; 100% = signal with IL-6 EC80 alone; activation (% of control), % at 5.6 µM; 190,000 compounds, 0.91% hits; AID 871;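 active = activation above the screen-wide mean of compound activation plus 3 SD, cut at about 130% in these data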;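 also: 0% = background luminescence of wells with medium and substrate only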
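Test system: STAT3-luciferase reporter U3A cells; Detection: reporter luminescence signal; Times: 1 h compound pre-exposure, 6 h IL-6 stimulation, 37 °C; Benchmarks: IL-6-only high control; Also added: IL-6 stimulus at 33 ng/mL final.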
Numbers without * were called inactive; ? = inconclusive; / = not tested or not shown. In the library only some 3.6% were active in any assay of this set; here they are far more common.

SMILES	PERK inh	AHR act	PolyA inh	HSF1 inh	Hsp70 act	STAT3 activator
Cc1nn(Cc2ccccc2)c(C)c1/C=N/NC(=O)c1cccnc1	1	71*	-5	7	0	105
c1ccc2c(N3CCOCC3)nc(N3CCOCC3)nc2c1	-1	2	-7	-8	0	97
Cc1ccc(S(=O)(=O)/N=C2\C=C(Nc3ccc(O)cc3)C(=O)c3ccccc32)cc1	/	-9	/	/	/	/
NNc1nc2sc3c(c2c(=O)n1Cc1ccccc1)CCC3	-2	5	4	4	/	/
CCn1cnc2cc(NCc3ccc(C)cc3)ccc21	0	34	-4	35	0	100
COc1cccc(NC(=O)c2cc3cccc(OC)c3o/c2=N\O)c1	/	63*	-11	19	/	/
CC(=O)Nc1ccc(Cc2ccncc2)cc1	1	5	-5	-69*	-1	103
COC(=O)c1cc(S(=O)(=O)NCc2ccc(F)cc2)cn1C	/	-1	16	-53*	/	/
c1ccc(-c2cccs2)nc1	2	-2	-7	-4	/	/
CC(C)CCc1c(O)nc(SCC(=O)N2CCCCCC2)[nH]c1=O	/	0	-10	-74*	/	/
CCOC(=O)Cc1csc(NC(=O)NC2(C(F)(F)F)Oc3cc(Cl)c(Cl)cc3O2)n1	0	2	0	-57*	0	96
CCN(CC)S(=O)(=O)c1cc(C(=O)Nc2cc(C)on2)ccc1Cl	/	-1	17	-61*	/	/
Cc1[nH]c2ccccc2c1/C=N/Nc1nc2ccccc2[nH]1	-3	143*	7	337	/	/
Cc1oc(-c2ccc3c(c2)OCCO3)cc1C(=O)NCC(=O)O	1	3	18	-33	0	99
CCCCNC(=S)NNC(=O)c1c(C)nc2ccccn12	2	1	8	7	0	100
COc1ccc(COc2ncnc3ccc(Br)cc23)cc1F	/	7	-5	5	/	/
COc1ccc(C2=C(C)C(N3CCN(C(=O)c4ccco4)CC3)=NS2(=O)=O)cc1	/	-2	15	1	/	/
CCC(C)[C@H](NC(=O)[C@H](Cc1ccccc1)n1c(=O)[nH]c2ccccc2c1=O)C(=O)NCC1CCC(C(=O)O)CC1 (stereo partly specified)	/	1	6	6	/	/
Cc1ccc(C(=O)Nc2ccc(S(=O)(=O)N3CCOCC3)cc2)cc1Br	/	-5	-11	8	/	/
c1cncc(Nc2nc(-c3cccs3)cs2)c1	0	58*	-16	-4	1	141*
CCOC(=O)C1=C(COC(=O)COc2ccccc2C#N)NC(=O)NC1C (stereo unspecified)	/	6	0	-3	/	/
O=C(NNC(=O)c1ccccc1-n1cccc1)c1ccc(Cl)cc1	0	62*	1	0	0	102
Cc1nn(-c2ccccc2)c2sc(C(=O)O)cc12	0	1	-17	3	0	102
COc1ccc(/C=N/Nc2ccccn2)c(OC)c1OC	0	30	4	5	0	94
Cn1c(=O)c2ccccc2n(Cc2ccccc2F)c1=O	-1	1	8	-2	0	91
SMILES	PERK inh	AHR act	PolyA inh	HSF1 inh	Hsp70 act	STAT3 activator
CC(C)(C)NC(=O)COc1ccc2oc3c(c2c1)CCCC3	/	5	-8	13	/	/
Cc1ccc(N=Nc2c(C)[nH]n(-c3ccccc3)c2=O)cc1Br	/	22	?	-2	/	/
COc1ccccc1NC(=O)c1ccc(NC(=O)CN2CCCC2)cc1	0	53*	19	-4	0	102
O=C(Nc1ccccc1)c1ccc2snnc2c1	0	63*	6	4	0	84
CCn1cc(C(=O)O)c(=O)c2cc(S(=O)(=O)N(C)C)ccc21	3.2*	1	3	-2	0	104
Cc1ccc(S(=O)(=O)N2CCOCC2)cc1NC(=O)c1cc([N+](=O)[O-])ccc1N1CCOCC1	/	-1	34	-4	/	/
Oc1ccc(Nc2nc3ccccc3nc2Nc2ccc(O)cc2)cc1	-1	-15	3	-86*	1	76
Cc1cc(C(=O)N/N=C/c2cc(Br)cc(Br)c2OC(=O)c2ccccc2)n[nH]1	1	11	-7	2	0	99
CCNc1nc(NC(C)C)nc(SCCOC(=O)c2ccccc2)n1	-1	3	-2	3	0	93
Cc1nc(-c2ccc(Cl)cc2)sc1C1(C)CC(c2ccc(Cl)cc2)=NO1 (stereo unspecified)	/	8	-5	-63*	/	/
COc1cc(OC)cc(C(=O)Nn2cc(C(=O)Nc3ccccc3F)c3ccccc3c2=O)c1	-1	39	7	-2	0	134*
C[C@H](NC(=O)[C@@H]1Cc2ccccc2CN1)C(=O)NCC1CCCO1 (stereo partly specified)	/	-3	2	16	/	/
CCn1c2ccccc2c2nc3ccccc3nc21	0	90*	-37	12	0	110
O=[N+]([O-])c1ccccc1N/N=C/c1c[nH]c2ccccc12	-1	73*	-57	98	0	203*
Cc1c(C(=O)Nc2cccc(Cl)c2)c2ccccn2c1CCc1ccncc1	0	/	-3	-4	0	99
CCOc1ccccc1N(CC(=O)N1CCCC1)S(C)(=O)=O	/	0	4	-3	/	/
Cc1ccc2c(c1)sc(=NC(=O)C1CC1)n2C	0	54*	5	11	/	/
Cc1nn(C)cc1S(=O)(=O)Nc1ccc2c(c1)OCCO2	1	2	2	-63*	0	85
CCCC(C)C(=O)Nc1nc(C)c(-c2csc(Nc3ccc(Cl)cc3)n2)s1 (stereo unspecified)	0	79*	-7	8	0	129
O=C(c1ccc(Cl)cc1)C1CCN(C(=O)NC2CCCCC2)CC1	0	-7	-14	4	0	84
O=C(Nc1cccc(-c2nc3ccccc3[nH]2)c1)c1ccco1	-2	51*	-9	4	0	84
CCOC(=O)c1cnc(-c2ccccc2)nc1N	0	6	-2	19	0	103
Cc1cccc(-c2ocnc2C(=O)N2CCN(C(=O)c3cccs3)CC2)c1	/	12	-5	-87*	/	/
c1ccc2c(c1)nc1n2CCN1CCN1CCCC1	/	1	4	-7	/	/
O=C(Nc1ccc2c(c1)OCO2)c1c[nH]c(=O)n(-c2ccc(F)cc2)c1=O	/	55*	-11	4	/	/
CC1Sc2ccc(S(=O)(=O)CCC(=O)NCc3ccc(Cl)cc3)cc2NC1=O (stereo unspecified)	/	3	-16	1	/	/
C=CCOc1ccc(C(=O)Nc2ncn[nH]2)cc1	/	66*	16	-1	/	/
O=[N+]([O-])c1ccc(Nc2nc(N/N=C/c3cccc(F)c3)nc(N3CCCC3)n2)cc1	0	145*	-9	-2	0	93
